Results: ChEMBL document CHEMBL1123985, “Oral absorption of cephalosporin antibiotics. 1. Synthesis, biological properties, and oral bioavailability of 7-(arylacetamido)-3-chloro cephalosporins in animals” (J Med Chem, 1988)
Converted amounts (≈) assume the structure as drawn.

Assays:
[1] = Area under plasma concentration vs time curve observed in Rhesus monkeys after, iv administration of single 30 mg/kg dose; format: ADME, organism-based, Macaca mulatta; set-up: dose 30 mg/kg, route intravenous; details: rhesus monkey
Method in brief: (§1)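 Rhesus monkeys, adult males, six animals per compound, each given drug orally and iv; fasted overnight. Single 30 mg/kg solution doses, by nasogastric tube (in water) or saphenous vein (in isotonic lactated Ringer). Plasma sampled at intervals, frozen at -70 °C, antibacterial activity by microbiological assay. AUC in μg min/mL; oral bioavailability from oral vs iv AUC.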

[2] = Area under plasma concentration vs time curve observed in Rhesus monkeys after oral administration of single 30 mg/kg dose; format: ADME, organism-based, Macaca mulatta; set-up: dose 30 mg/kg, route oral; details: rhesus monkey; method in brief: as §1
[3] = tested on: Canis familiaris; assay: Area under plasma concentration vs time curve observed in female mongrel dogs after, iv administration of single 15 mg/kg dose; format: ADME, organism-based, Canis lupus familiaris; set-up: dose 15 mg/kg, route intravenous; details: dog, in vivo
Method in brief: (§2)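 Six female mongrel dogs (14-23 kg) fasted overnight, bladder catheterized; single 15 mg/kg solution doses by stomach tube (in water, total 500 mL) or cephalic vein (saline or pH 6.0 NaCl/phosphate/acetate buffer). Plasma sampled at intervals; activity by disk-plate agar diffusion against E. coli MB 3804, standards in dog serum or buffer. AUC μg min/mL, mean ± SEM; BA from iv vs po AUC and urinary recovery.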

[4] = tested on: Canis familiaris; assay: Area under plasma concentration vs time curve observed in female mongrel dogs after, oral administration of single 15 mg/kg dose; format: ADME, organism-based, Canis lupus familiaris; set-up: dose 15 mg/kg, route oral; details: dog, in vivo; method in brief: as §2
[5] = Area under plasma concentration vs time curve observed in rats for 0-3 h; format: ADME; set-up: time < 3 hr; details: rat
Method in brief: (§3)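 Rats, jugular vein cannulated (two per group), test compound iv 20 mg/kg; probenecid 100 mg/kg iv 5 min before in treated groups. Heparinized plasma sampled at 5, 20, 40 min and 1, 2, 3 h, assayed microbiologically (B. subtilis agar well). AUC 0-3 h in μg min/mL; half-life in min.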

[6] = Compound was tested for percent of oral bioavailability in mice; 56-74; format: ADME, organism-based; details: mouse, in vivo, read-out: Bioavailabiility
Method in brief: (§4)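 Male Cox mice given water and liquid diet overnight; 20 mg/kg in saline (2 mg/mL) sc or orally; urine from collection cages plus bladder contents over 2 h; activity by agar well assay with Bacillus subtilis ATCC 6633. Bioavailability from percent dose excreted in urine after oral vs parenteral dosing.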

[7] = Bioavailability in rat; format: ADME, organism-based; details: in vivo
Method in brief: (§5)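 Male Wistar rats (200-300 g), jugular-cannulated, upper GI emptied by light cycle; 20 mg/kg in saline (6 mg/mL) sc or orally. Urine collected in wire-bottom cages, assayed by B. subtilis agar well method. Mean ± SD recovery with N and range; bioavailability = oral over mean sc recovery.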

[8] = Mean plasma levels in rats 1 hr after iv administration of 100 mg/kg of probenecid 5 min prior to test compound; format: ADME, organism-based; set-up: dose 100 mg/kg, route intravenous; details: rat, read-out: Plasma levels; method in brief: as §3
[9] = Mean plasma levels in rats 2 hr after iv administration of 100 mg/kg of probenecid 5 min prior to test compound; format: ADME, organism-based; set-up: dose 100 mg/kg, route intravenous; details: rat, read-out: Plasma levels; method in brief: as §3
[10] = Mean plasma levels in rats 3h after intravenous administration of 20 mg/kg of compound; format: ADME, organism-based; set-up: dose 20 mg/kg, route intravenous; details: rat, read-out: Plasma levels; method in brief: as §3
[11] = Mean plasma levels in rats 40 min after iv administration of 100 mg/kg of probenecid 5 min prior to test compound; format: ADME, organism-based; set-up: dose 100 mg/kg, route intravenous; details: rat, read-out: Plasma levels; method in brief: as §3
[12] = Mean plasma levels in rats at a time 5 min after iv administration of 100 mg/kg of probenecid 5 min prior to test compound; format: ADME, organism-based; set-up: dose 100 mg/kg, route intravenous; details: rat, read-out: Plasma levels; method in brief: as §3
[13] = Mean plasma levels in rats 20 min after iv administration of 100 mg/kg of probenecid 5 min prior to test compound; format: ADME, organism-based; set-up: dose 100 mg/kg, route intravenous; details: rat, read-out: Plasma levels; method in brief: as §3
[14] = Oral bioavailability in Rhesus monkey; format: ADME, organism-based, Macaca mulatta; details: in vivo; method in brief: as §1
[15] = Oral bioavailability in dog (female mongrel); format: ADME, organism-based, Canis lupus familiaris; details: in vivo; method in brief: as §2
[16] = Percent of urinary recovery in rats after, oral administration of single 20 mg/kg dose in solution (N,range); format: ADME, organism-based; set-up: dose 20 mg/kg, route oral; details: rat, urine, read-out: Recovery; method in brief: as §5
[17] = Percent of urinary recovery in rats after, sc administration of single 20 mg/kg dose in solution (N,range); format: ADME, organism-based; set-up: dose 20 mg/kg, route subcutaneous; details: rat, urine, read-out: Recovery; method in brief: as §5
[18] = Dose in urine (24-h urine excretion) in female mongrel dogs after oral administration of single 15 mg/kg dose; format: ADME, organism-based, Canis lupus familiaris; set-up: dose 15 mg/kg, route oral; details: dog
Method in brief: (§6)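 Female mongrel dogs (n=6), bladder catheter; urine collected at intervals after single 15 mg/kg iv or oral solution dose, frozen; antibiotic activity by disk-plate agar diffusion against E. coli MB 3804 with standards in pH 6.0 buffer; percent of dose recovered in urine.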

[19] = Half-life of the compound; format: ADME; method in brief: as §3
[20] = tested on: Escherichia coli; assay: Minimum inhibitory concentration against EC14 strain Escherichia coli; format: functional
[21] = tested on: Klebsiella aerogenes; assay: Minimum inhibitory concentration against EB17 strain of Enterobacter aerogenes; format: functional
[22] = tested on: Klebsiella pneumoniae; assay: Minimum inhibitory concentration against X68 strain of Klebsiella pneumoniae; format: functional
[23] = tested on: Salmonella; assay: Minimum inhibitory concentration against X514 strain of Salmonella; format: functional
[24] = Minimum inhibitory concentration against N9 strain of Shigella sonnei; format: functional
[25] = tested on: Staphylococcus epidermidis; assay: Minimum inhibitory concentration against 222 strain of Staphylococcus epidermidis; format: functional
[26] = tested on: Staphylococcus epidermidis; assay: Minimum inhibitory concentration against Epil strain of Staphylococcus epidermidis; format: functional
[27] = tested on: Staphylococcus aureus; assay: Minimum inhibitory concentration against S13E strain of Staphylococcus aureus; format: functional
[28] = tested on: Staphylococcus aureus; assay: Minimum inhibitory concentration against V41 strain of Staphylococcus aureus; format: functional
[29] = tested on: Staphylococcus aureus; assay: Minimum inhibitory concentration against X1.1 strain of Staphylococcus aureus; format: functional
[30] = tested on: Streptococcus pyogenes; assay: Minimum inhibitory concentration against Streptococcus pyogenes C203; format: functional
[31] = tested on: Haemophilus influenzae; assay: (§7) Minimum inhibitory concentration against sens CL strain of Haemophilus influenzae; format: functional
[32] = tested on: Haemophilus influenzae; assay: (§8) Minimum inhibitory concentration against res 76 strain of Haemophilus influenzae; format: functional
[33] = Dose in urine (24-h urine excretion) in female mongrel dogs after iv administration of single 15 mg/kg dose; format: ADME, organism-based, Canis lupus familiaris; set-up: dose 15 mg/kg, route intravenous; details: dog; method in brief: as §6
[34] = tested on: Staphylococcus aureus; assay: Minimum inhibitory concentration against 3055 strain of Staphylococcus aureus
[35] = tested on: Streptococcus pyogenes; assay: Minimum inhibitory concentration against C203 strain of Streptococcus pyogenes
[36] = tested on: Streptococcus pneumoniae; assay: Minimum inhibitory concentration against park strain of Streptococcus pneumoniae
[37] = tested on: Streptococcus pneumoniae; assay: Minimum inhibitory concentration against Park strain of Streptococcus pneumoniae
[38] = Oral bioavailability in mouse; format: ADME, organism-based; details: in vivo; method in brief: as §4
[39] = tested on: Mus musculus; assay: Efficacy against mouse infected ip with C203 strain of Streptococcus pyogenes, administered po to 19-21-g random sex ICR mice at 1 hr and 5 hr; format: functional
Method in brief: (§9)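 ICR mice, random sex, 19-21 g, challenged ip with 50-500 LC50 from a frozen organism pool; compound given sc or po at 1 and 5 h after challenge, five 2-fold dose levels, eight mice per level; ED50 derived.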

[40] = tested on: Mus musculus; assay: Efficacy against mouse infected ip with C203 strain of Streptococcus pyogenes, administered sc to 19-21-g random sex ICR mice at 1 hr and 5 hr; format: functional; method in brief: as §9
[41] = tested on: Mus musculus; assay: Efficacy against mouse infected ip with park strain of Streptococcus pneumoniae administered po to 19-21-g random sex ICR mice at 1 hr and 5 hr; format: functional; method in brief: as §9
[42] = tested on: Mus musculus; assay: Efficacy against mouse infected ip with park strain of Streptococcus pneumoniae administered sc to 19-21-g random sex ICR mice at 1 hr and 5 hr; format: functional; method in brief: as §9
[43] = tested on: Mus musculus; assay: Efficacy against mouse infected ip with 3055 strain of Staphylococcus aureus, administered po to 19-21-g random sex ICR mice at 1 hr and 5 hr; format: functional; method in brief: as §9
[44] = tested on: Mus musculus; assay: Efficacy against mouse infected ip with 3055 strain of Staphylococcus aureus, administered sc to 19-21-g random sex ICR mice at 1 hr and 5 hr; format: functional; method in brief: as §9
[45] = as §7; format: functional
[46] = as §8; format: functional
[47] = tested on: Streptococcus pneumoniae; assay: Minimum inhibitory concentration against Park strain of Streptococcus pneumoniae; format: functional

O=C(COc1ccccc1)N[C@@H]1C(=O)N2C(C(=O)O)=C(Cl)CS[C@H]12
AUC [1]: 38000 ng·h/mL | AUC [2]: 5000 ng·h/mL | AUC [3]: 57500 ng·h/mL | AUC [4]: 16700 ng·h/mL | AUC at 3 h [5]: 51400 ng·h/mL | bioavailability [6]: 56% | bioavailability [7]: 23.1% | concentration at 1 h [8]: 18400 ng/mL | concentration at 2 h [9]: 4600 ng/mL | concentration at 3 h [10]: 500 ng/mL | concentration at 40 min [11]: 25200 ng/mL | concentration at 5 min [12]: 66000 ng/mL | concentration at 20 min [13]: 39100 ng/mL | bioavailability [14]: 13.1% | bioavailability [15]: 30% | dose excreted [16]: 10.1% | dose excreted [17]: 43.8% | dose excreted [18]: 18% | half-life [19]: 30 min | MIC [20]: 64 µg/mL (≈ 174 µM) | MIC [21]: > 128 µg/mL | MIC [22]: 128 µg/mL (≈ 347 µM) | MIC [23]: > 128 µg/mL | MIC [24]: > 128 µg/mL | MIC [25]: 0.25 µg/mL (≈ 0.678 µM) | MIC [26]: 4 µg/mL (≈ 10.8 µM) | MIC [27]: 16 µg/mL (≈ 43.4 µM) | MIC [28]: 8 µg/mL (≈ 21.7 µM) | MIC [29]: 0.25 µg/mL (≈ 0.678 µM) | MIC [30]: 0.125 µg/mL (≈ 0.339 µM) | MIC [31]: 1 µg/mL (≈ 2.71 µM) | MIC [32]: 2 µg/mL (≈ 5.42 µM) | dose excreted [33]: 48% | MIC [34]: 0.25 µg/mL (≈ 0.678 µM) | MIC [35]: 0.06 µg/mL (≈ 0.163 µM) | MIC [36]: 0.06 µg/mL (≈ 0.163 µM) | MIC [37]: 0.125 µg/mL (≈ 0.339 µM)

N[C@@H](C(=O)N[C@@H]1C(=O)N2C(C(=O)O)=C(Cl)CS[C@H]12)c1ccccc1 [CEFACLOR ANHYDROUS]
bioavailability [38]: 76% | MIC [20]: 1 µg/mL (≈ 2.72 µM) | MIC [21]: 16 µg/mL (≈ 43.5 µM) | MIC [22]: 1 µg/mL (≈ 2.72 µM) | ED50 [39]: 1.25 mg/kg | ED50 [40]: 1.25 mg/kg | ED50 [41]: 10.7 mg/kg | ED50 [42]: 11.5 mg/kg | ED50 [43]: 1.36 mg/kg | ED50 [44]: 1.32 mg/kg | MIC [23]: 0.5 µg/mL (≈ 1.36 µM) | MIC [24]: 4 µg/mL (≈ 10.9 µM) | MIC [25]: 4 µg/mL (≈ 10.9 µM) | MIC [26]: 8 µg/mL (≈ 21.8 µM) | MIC [27]: 64 µg/mL (≈ 174 µM) | MIC [28]: 16 µg/mL (≈ 43.5 µM) | MIC [29]: 1 µg/mL (≈ 2.72 µM) | MIC [30]: 0.25 µg/mL (≈ 0.68 µM) | MIC [45]: 1 µg/mL (≈ 2.72 µM) | MIC [46]: 2 µg/mL (≈ 5.44 µM) | MIC [47]: 0.5 µg/mL (≈ 1.36 µM) | MIC [34]: 1 µg/mL (≈ 2.72 µM) | MIC [35]: 0.25 µg/mL (≈ 0.68 µM) | MIC [36]: 2 µg/mL (≈ 5.44 µM)
